# Reference: PMC11476771 (BMC Nephrology, 2024)
# Like-named read-outs stand apart in the source and are kept apart here.
# Columns and labels:
# [1] = assay type: in vivo, human
# Procedure, shortened: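 Open-label, parallel-group, single 3.0 mcg/kg IV dose by check-in weight in NDD subjects stratified by MDRD eGFR, and in matched healthy controls. Plasma sampled predose to 72 h; urine collected in intervals to 72 h. LC-MS/MS (LLOQ 0.1 ng/mL plasma, 1.0 ng/mL urine); noncompartmental parameters. ANCOVA on ln Cmax/AUCinf (covariates age, weight, BMI, sex) gave geometric mean ratios with 90% CI. CL was regressed linearly on eGFR.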
# [2] = Safety; assay type: in vivo, human; conditions: single IV 3.0 mcg/kg
# [3] = Safety; assay type: in vivo, human; conditions: HD subjects; multiple-dose PK study
# [4] = Multiple-dose phase 2; assay type: in vivo, human; conditions: for Dose proportionality of Cmax and AUC0 − 48 (power model): 0.5, 1.0, 2.5 mcg/kg, 95% CIs included 1
# Procedure, shortened: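 Randomized, double-blind, placebo-controlled dose escalation in HD subjects. Sequential cohorts of 8 (6 active, 2 placebo), randomized 3:1 within strata of urine output. IV bolus given within 15 min after each of 3 HD sessions over 1 week. Serial plasma sampled days 1–8 by LC-MS/MS (LLOQ 0.1 ng/mL). Noncompartmental parameters; RAC from day 5:day 1 AUC0−48; power-model dose proportionality.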
# [5] = hemodialysis patients after treatment discontinued; cited from earlier work
structure (smiles),measurement,setting,value
CC(C)C[C@@H](NC(=O)[C@@H](Cc1ccccc1)NC(=O)[C@H](N)Cc1ccccc1)C(=O)N[C@H](CCCCN)C(=O)N1CCC(N)(C(=O)O)CC1 [difelikefalin],Intercept of total CL versus eGFR,"[1]; CL value = intercept + slope * eGFR, IV 3.0 mcg/kg, 95% CI 3.734794–20.470724",12.1
same,Slope of total CL versus eGFR,"[1]; CL value = intercept + slope * eGFR, IV 3.0 mcg/kg, NDD subjects with impaired or normal renal function, 95% CI 0.482284–0.718031, P < 0.0001",0.6002
same,Exposure relative to healthy subjects,"[1]; moderate renal impairment vs healthy subjects, single IV 3.0 mcg/kg",1.7 fold
same,Reduction of clearance compared with healthy subjects,"[1]; moderate renal impairment, single IV 3.0 mcg/kg",47.0%
same,Exposure relative to healthy subjects,"[1]; severe renal impairment vs healthy subjects, single IV 3.0 mcg/kg",3.3 fold
same,Reduction of clearance compared with healthy subjects,"[1]; severe renal impairment, single IV 3.0 mcg/kg",71.7%
same,Time of peak plasma concentration,"[1]; single IV 3.0 mcg/kg, first post-dose PK sample, across all treatment groups",2 to 3 min
same,Subjects with vomiting,[2]; 3/36 subjects,8.3%
same,Subjects with dizziness,[2]; 4/36 subjects,11.1%
same,Subjects with mild headache,[2]; 4/36 subjects,11.1%
same,Subjects with paresthesia (mild),[2]; 5/36 subjects,13.9%
same,Subjects reporting TEAEs,[2]; 17/36 subjects,47.2%
same,Serious AEs,[2]; all 36 subjects,none were serious AEs
same,Total number of TEAEs,[2]; all 36 subjects,37
same,TEAEs considered related to study drug,"[2]; all 36 subjects, number of events",17
same,TEAEs of moderate severity,"[2]; number of events, most TEAEs mild",7
same,"SAEs, severe TEAEs, TEAEs leading to discontinuation, deaths",[3],"no SAEs, severe TEAEs, TEAEs that led to drug discontinuations, or deaths"
same,Dose proportionality of Cmax and AUC0 − 48 (power model),[4]; HD subjects,slope values were all close to unity
same,Dose proportionality of Cmax and AUC0 − 48 (power model),"[4]; HD subjects, listed as IV difelikefalin",demonstrated dose proportionality
same,"Mean t1/2, range over dose groups","[4]; HD subjects, day 1, 0.5-2.5 mcg/kg",1390 to 1870 min
same,"Mean accumulation ratio (RAC), range over dose groups","[4]; HD subjects, day 5, 3 dose groups",1.0–1.2
same,Increase of half-life in HD subjects compared with normal renal function,[4]; cross-study comparison,approximately 10 fold
same,Clearance in HD subjects prior to dialysis as % of healthy subjects,"[4]; cross-study comparison, reference is 2.5 mcg/kg HD group",14%
same,Tmax,"[4]; human, in vivo, iv",5 min
same,Detectability in plasma after dialysis cycles,[5],no longer detectable in plasma after 2 dialysis cycles
same,Reduction of plasma concentration by a single dialysis cycle,[5],approximately 83%
